In ChEMBL document CHEMBL1132256, “Structure-activity relationships for substituted bis(acridine-4-carboxamides): a new class of anticancer agents” (J Med Chem, 1999):

These compounds were tested on P388 (assay: Inhibitory activity against Murine […]). Conditions: Mus musculus.
Format: functional, cell-based
How it was run: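 Murine P388 leukemia cells seeded at 4.5 × 10^3 cells/well, cultured 3 days with drug; growth measured by [3H]TdR uptake. IC50 = drug concentration (nM) reducing cell number to 50% of controls. Independent assays in duplicate, CV ca. 25%.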

Row | IC50 [nM] | Structure (SMILES)
1 | 48 | Cc1cccc2cc3c(Cl)ccc(C(=O)NCCCN(C)CCCNC(=O)c4ccc(Cl)c5cc6cccc(C)c6nc45)c3nc12
2 | 170 | CN(CCCNC(=O)c1cccc2cc3cc(Cl)ccc3nc12)CCCNC(=O)c1cccc2cc3cc(Cl)ccc3nc12
3 | 1450 | CC(C)c1ccc2nc3c(C(=O)NCCCN(C)CCCNC(=O)c4cccc5cc6cc(C(C)C)ccc6nc45)cccc3cc2c1
4 | 1080 | CCc1ccc2nc3c(C(=O)NCCCN(C)CCCNC(=O)c4cccc5cc6cc(CC)ccc6nc45)cccc3cc2c1
5 | 76 | COc1ccc2cc3cccc(C(=O)NCCCN(C)CCCNC(=O)c4cccc5cc6ccc(OC)cc6nc45)c3nc2c1
6 | 24 | CN(CCCNC(=O)c1cccc2cc3ccc(F)cc3nc12)CCCNC(=O)c1cccc2cc3ccc(F)cc3nc12
7 | 140 | CN(CCCNC(=O)c1cccc2cc3cc(F)ccc3nc12)CCCNC(=O)c1cccc2cc3cc(F)ccc3nc12
8 | 970 | CN(CCCNC(=O)c1cccc2cc3cc(N(C)C)ccc3nc12)CCCNC(=O)c1cccc2cc3cc(N(C)C)ccc3nc12

What follows are compounds tested on Lewis lung carcinoma cell line (assay: Inhibitory activity of tested against Murine Lewis lung carcinoma). Conditions: Mus musculus.
Format: functional, cell-based
How it was run: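 Lewis lung carcinoma (LLTC) cells at 10^3 cells/well, 4-day continuous drug exposure, growth read by sulforhodamine assay. IC50 (nM) = concentration giving 50% of control cell number. Duplicate independent assays, CV ca. 25%.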

Row | IC50 [nM] | Structure (SMILES)
9 | 6 | Cc1cccc2cc3c(Cl)ccc(C(=O)NCCCN(C)CCCNC(=O)c4ccc(Cl)c5cc6cccc(C)c6nc45)c3nc12
10 | 46 | CN(CCCNC(=O)c1cccc2cc3cc(Cl)ccc3nc12)CCCNC(=O)c1cccc2cc3cc(Cl)ccc3nc12
11 | 2080 | CC(C)c1ccc2nc3c(C(=O)NCCCN(C)CCCNC(=O)c4cccc5cc6cc(C(C)C)ccc6nc45)cccc3cc2c1
12 | 770 | CCc1ccc2nc3c(C(=O)NCCCN(C)CCCNC(=O)c4cccc5cc6cc(CC)ccc6nc45)cccc3cc2c1
13 | 20 | COc1ccc2cc3cccc(C(=O)NCCCN(C)CCCNC(=O)c4cccc5cc6ccc(OC)cc6nc45)c3nc2c1
14 | 20 | CN(CCCNC(=O)c1cccc2cc3ccc(F)cc3nc12)CCCNC(=O)c1cccc2cc3ccc(F)cc3nc12
15 | 32 | CN(CCCNC(=O)c1cccc2cc3cc(F)ccc3nc12)CCCNC(=O)c1cccc2cc3cc(F)ccc3nc12
16 | 183 | CN(CCCNC(=O)c1cccc2cc3cc(N(C)C)ccc3nc12)CCCNC(=O)c1cccc2cc3cc(N(C)C)ccc3nc12

Each compound was assayed on Jurkat (assay: Concentration required to inhibit 50% growth of human Jurkat cells). Conditions: not given.
Format: functional, cell-based
How it was run: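 Jurkat leukemia (JLC) cells seeded at 3.75 × 10^3 cells/well and exposed to drug for 4 days; growth measured by sulforhodamine assay. IC50 = drug concentration (nM) reducing cell number to 50% of control cultures. Independent assays in duplicate, coefficients of variation ca. 25%.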

Row | IC50 [nM] | Structure (SMILES)
17 | 12 | Cc1cccc2cc3c(Cl)ccc(C(=O)NCCCN(C)CCCNC(=O)c4ccc(Cl)c5cc6cccc(C)c6nc45)c3nc12
18 | 136 | CN(CCCNC(=O)c1cccc2cc3cc(Cl)ccc3nc12)CCCNC(=O)c1cccc2cc3cc(Cl)ccc3nc12
19 | 2080 | CC(C)c1ccc2nc3c(C(=O)NCCCN(C)CCCNC(=O)c4cccc5cc6cc(C(C)C)ccc6nc45)cccc3cc2c1
20 | 1640 | CCc1ccc2nc3c(C(=O)NCCCN(C)CCCNC(=O)c4cccc5cc6cc(CC)ccc6nc45)cccc3cc2c1
21 | 51 | COc1ccc2cc3cccc(C(=O)NCCCN(C)CCCNC(=O)c4cccc5cc6ccc(OC)cc6nc45)c3nc2c1
22 | 52 | CN(CCCNC(=O)c1cccc2cc3ccc(F)cc3nc12)CCCNC(=O)c1cccc2cc3ccc(F)cc3nc12
23 | 96 | CN(CCCNC(=O)c1cccc2cc3cc(F)ccc3nc12)CCCNC(=O)c1cccc2cc3cc(F)ccc3nc12
24 | 760 | CN(CCCNC(=O)c1cccc2cc3cc(N(C)C)ccc3nc12)CCCNC(=O)c1cccc2cc3cc(N(C)C)ccc3nc12

Each compound was assayed on Jurkat (assay: Ratio of inhibitory activity against amsacrine resistant jurkat cells to inhibitory activity against wild type human jurkat cells). Conditions: not given.
Format: functional
How it was run: (§1)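 Wild-type Jurkat (JLC) and its amsacrine-resistant (JLA) or doxorubicin-resistant (JLD) sublines each seeded at 3.75 × 10^3 cells/well, 4 days with drug, sulforhodamine read-out. IC50 (nM) for 50% of control cell number; ratio = resistant-line IC50 divided by JLC IC50. Duplicate assays, CV ca. 25%.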

Row | Structure (SMILES) | Ratio
25 | Cc1cccc2cc3c(Cl)ccc(C(=O)NCCCN(C)CCCNC(=O)c4ccc(Cl)c5cc6cccc(C)c6nc45)c3nc12 | 0.3
26 | CN(CCCNC(=O)c1cccc2cc3cc(Cl)ccc3nc12)CCCNC(=O)c1cccc2cc3cc(Cl)ccc3nc12 | 0.8
27 | CC(C)c1ccc2nc3c(C(=O)NCCCN(C)CCCNC(=O)c4cccc5cc6cc(C(C)C)ccc6nc45)cccc3cc2c1 | 1.1
28 | CCc1ccc2nc3c(C(=O)NCCCN(C)CCCNC(=O)c4cccc5cc6cc(CC)ccc6nc45)cccc3cc2c1 | 0.9
29 | COc1ccc2cc3cccc(C(=O)NCCCN(C)CCCNC(=O)c4cccc5cc6ccc(OC)cc6nc45)c3nc2c1 | 0.5
30 | CN(CCCNC(=O)c1cccc2cc3ccc(F)cc3nc12)CCCNC(=O)c1cccc2cc3ccc(F)cc3nc12 | 0.6
31 | CN(CCCNC(=O)c1cccc2cc3cc(F)ccc3nc12)CCCNC(=O)c1cccc2cc3cc(F)ccc3nc12 | 0.6
32 | CN(CCCNC(=O)c1cccc2cc3cc(N(C)C)ccc3nc12)CCCNC(=O)c1cccc2cc3cc(N(C)C)ccc3nc12 | 1

The compounds below were run on Jurkat (assay: Ratio of inhibitory activity against doxorubicin resistant jurkat cells to inhibitory activity against wild type human jurkat cells). Conditions: not given.
Format: functional
How it was run: as §1

Row | Structure (SMILES) | Ratio
33 | Cc1cccc2cc3c(Cl)ccc(C(=O)NCCCN(C)CCCNC(=O)c4ccc(Cl)c5cc6cccc(C)c6nc45)c3nc12 | 0.6
34 | CN(CCCNC(=O)c1cccc2cc3cc(Cl)ccc3nc12)CCCNC(=O)c1cccc2cc3cc(Cl)ccc3nc12 | 0.9
35 | CC(C)c1ccc2nc3c(C(=O)NCCCN(C)CCCNC(=O)c4cccc5cc6cc(C(C)C)ccc6nc45)cccc3cc2c1 | 1.1
36 | CCc1ccc2nc3c(C(=O)NCCCN(C)CCCNC(=O)c4cccc5cc6cc(CC)ccc6nc45)cccc3cc2c1 | 1.4
37 | COc1ccc2cc3cccc(C(=O)NCCCN(C)CCCNC(=O)c4cccc5cc6ccc(OC)cc6nc45)c3nc2c1 | 0.8
38 | CN(CCCNC(=O)c1cccc2cc3ccc(F)cc3nc12)CCCNC(=O)c1cccc2cc3ccc(F)cc3nc12 | 0.9
39 | CN(CCCNC(=O)c1cccc2cc3cc(F)ccc3nc12)CCCNC(=O)c1cccc2cc3cc(F)ccc3nc12 | 0.8
40 | CN(CCCNC(=O)c1cccc2cc3cc(N(C)C)ccc3nc12)CCCNC(=O)c1cccc2cc3cc(N(C)C)ccc3nc12 | 0.9
